Screens as filed in PubChem BioAssay.
Insulin prom act = TRM-6 insulin promoter activation | TRM-6 cells, insulin promoter eGFP reporter, imaging; plate-scaled: unstimulated 0, stimulated control 100 | activation, % at 2 µM | 0.81% of 130,000 active | AID 1296;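 active = activation at 2 µM above a set limit, confirmed on inspection of the cell images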;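 also: share of cells whose green reporter signal exceeds an intensity cutoff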
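System: human fetal islet-derived TRM-6 cells with tamoxifen-inducible insulin promoter–eGFP reporter; input: seeding density of 1,000 cells per well; buffer or medium: Low-glucose (5.5 mM) medium with tamoxifen; incubation: compound exposure 48 h, 37 °C; measured by: high-content imaging of fixed cells with Hoechst nuclear stain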
Hits are given with their value; – = inactive. This excerpt belongs to a sample that is enriched for hits.

SMILES | Insulin prom act
O=C(CSc1ncccn1)NN=C1CCCCCC1 | –
COc1ccc(/C=C2/C(=O)N=C(N)N2C)cc1OC | 252.2
COC(=O)CNc1ccc2c(c1)OCO2 | –
CN(C)S(=O)(=O)c1ccc(C(=O)Nc2nc(-c3cc4ccccc4o3)cs2)cc1 | –
O=C(OCCN1C(=O)c2cccc3c(N4CCOCC4)ccc(c23)C1=O)c1cc(Cl)cc(Cl)c1 | 203.6
COc1ccc(COc2ccsc2C(=O)Nc2ccc(Cl)c(Cl)c2)cc1 | –
O=C(NCC1CCCO1)C1c2ccccc2C(=O)N1C1CCCCCCC1 (stereo not drawn) | –
CCOC(=O)c1c(CSc2ccc(C)cc2)oc2ccc(O)cc12 | –
CCOC(=O)C1CCCN(CCC(=O)Nc2cccc(F)c2)C1 (stereo not drawn) | –
COc1cccc(NC(=O)C2C3C=CC4(O3)C2C(=O)N(C(C)C)C4C(=O)NC2CCCCC2C)c1 (stereo not drawn) | –
NNC(=O)c1cc(Br)cs1 | –
CCOC(=O)c1cc(C)n(Cc2ccc(OCC)c(OC)c2)c1C | 86
CCC(C)NC(=O)c1cc(C)no1 (stereo not drawn) | 121.4
OCCc1ccc(-c2ccc(Cl)cc2)o1 | 450.0
COc1ccc(NS(=O)(=O)c2ccc(SC)cc2)cc1 | –
Cc1oc(-c2ccccc2)cc1C(=O)Nc1ccc(N(C)C)cc1 | –
Cc1ccc(C)c(C(=O)CN2C3=NCCCN3c3ccccc32)c1 | –
Cc1nn2c(-c3ccccc3)nnc2c2ccccc12 | 450.0
CCn1c(CSCc2ccc(F)cc2)nnc1SCC(=O)N1CCN(c2ccccc2)CC1 | 94.6
CCOC(=O)N1CCC(NC(=O)Cc2ccc(-n3c(=O)[nH]c4ccccc4c3=O)cc2)CC1 | 500
O=C1CCc2cc(S(=O)(=O)NCCC(=O)N3CCN(c4cccc(Cl)c4)CC3)ccc2N1 | –
Cc1cccc(NC(=O)NCCc2c[nH]c3ccccc23)c1 | –
O=C1N(Cc2cccc(Cl)c2)C[C@@H]2C[C@@H](c3ccco3)N3CCC[C@@]123 | 683.3
Cc1cccc(N2CCN(C(=O)CCCn3c(=S)[nH]c4cc5c(cc4c3=O)OCO5)CC2)c1C | –
C=C(C)CN(CC)C(=O)CSc1nc(O)cc(=O)n1C1CCCC1 | –
SMILES | Insulin prom act
CC(C)NC(=O)C1CCCN(S(=O)(=O)c2cccs2)C1 (stereo not drawn) | –
O=C(COc1ccc([N+](=O)[O-])cc1)N/N=C/c1cc([N+](=O)[O-])ccc1N1CCOCC1 | –
CCOC(=O)CSc1nnc(CNC(=O)c2ccc(S(=O)(=O)N3CCCC3)cc2)n1C | –
CN1C(=O)/C(=C/c2ccccc2OCc2ccccc2F)NC1=S | –
O=C(NCc1ccccc1)c1ccc(CN2CCOCC2)cc1 | –
COc1ccccc1NC(=O)c1sc2ncn(Cc3cccc4ccccc34)c(=O)c2c1C | –
CCCn1nc2cc(C(=O)NCCc3cccs3)ccc2c1OCC | –
O=C(CCCN1C(=O)c2ccccc2C1=O)NC1=NCCS1 | –
Cc1cc(NC(=O)c2cc3n(n2)C(C(F)(F)F)CC(c2ccco2)N3)n(-c2ccccc2)n1 (stereo not drawn) | –
COc1ccc(S(=O)(=O)N(C)CC(=O)NCc2ccco2)cc1 | –
O=C(CCSCCc1ccccn1)Nc1ccc(Br)cc1F | –
O=C(N/N=C/C1=C(N2CCOCC2)C(=C\c2ccccc2)/CC1)Nc1ccccc1 | –
O=C(Nc1ccc2c(c1)OCO2)c1ccc(COc2ccc3c(c2)CCC3)o1 | –
Cc1ccc2nc(N/C(N)=N/S(=O)(=O)c3ccc([N+](=O)[O-])cc3)nc(C)c2c1 | –
CCCCN1C(=O)C2C(C(=O)Nc3cccc(OC)c3)C3C=CC2(O3)C1C(=O)NC1CCCCC1C (stereo not drawn) | –
O=c1c2ccccc2nnn1CSc1nnc(-c2cccs2)n1Cc1ccccc1 | –
O=C(Nc1ccccc1C(=O)NCCc1ccccc1)c1ccco1 | –
O=C(CCc1nc(-c2ccccc2)no1)Nc1cc(C(F)(F)F)ccc1Cl | –
FC(F)(F)c1cnc(Sc2nnc(-c3cccs3)n2CC2CCCO2)c(Cl)c1 (stereo not drawn) | –
Cc1cc(Nc2ccccc2)n(CCO)n1 | 542.9
COc1ccc(Nc2nc(NC(C)(C)C)nc(N3CCCC3)n2)c(OC)c1 | –
Cc1c(-c2nnc(SCC(=O)O)n2-c2ccccc2Br)nnn1-c1ccccc1 | –
CC(=O)Oc1ccc(N2C(=O)C3C4C=CC(C5CC45)C3C2=O)cc1[N+](=O)[O-] (stereo not drawn) | –
COC(=O)CCC(=O)Nc1cc(S(=O)(=O)Nc2ccc(Cl)cc2)ccc1N1CCOCC1 | –
CCOc1ccc(C2CC(=O)n3nc(C45CC6CC(CC(C6)C4)C5)nc3S2)cc1OC (stereo not drawn) | –
SMILES | Insulin prom act
COc1ccc(NS(=O)(=O)c2ccc(SC)cc2)c(OC)c1 | –
O=C(/C=C/c1ccc([N+](=O)[O-])s1)N1CCCCC1 | 327.8
O=C(Nc1ccncc1)C1(c2ccccc2)CCCC1 | –
COCCCNC(=O)c1ccccc1SC | –
Cc1cc(C)cc(OCC(=O)Nc2nonc2NC(=O)COc2cc(C)cc(C)c2)c1 | –
CCOCCCNC(=O)CN1C(=O)/C(=C/c2ccccc2)Sc2ccccc21 | 313.3
Cc1ccc(C(=O)CSc2nnc(-c3ccccc3)o2)cc1 | –
Cc1cccc(C)c1NC(=O)C1(NC(=O)C2CCCN2C(=O)OC(C)(C)C)CCCCC1 (stereo not drawn) | 171.4
OCCN(CCO)Cc1csc2ccccc12 | –
C=C(C)Cn1c(SCC(=O)O)nnc1-c1ccc(OC)cc1 | –
N=C1C(=O)OCC1c1ccccc1NC(=O)c1ccccc1 (stereo not drawn) | –
CCc1ccc(Nc2oc(C)cc(=O)c2C(C)=O)cc1 | –
COc1ccc(CC(=O)Nc2ccc(-c3cn4ccc(C)cc4n3)cc2)cc1 | –
CCc1ccc(NC(=O)CSc2ccccn2)cc1 | –
CCC(=O)N1N=C(c2ccc(C)o2)CC1c1ccc(N(C)C)cc1 (stereo not drawn) | –
Cc1ccc(C(=O)c2cc([N+](=O)[O-])ccc2N2CCCCC2)c(C)c1 | –
CCCNc1cc(C)c(C#N)c2nc3ccccc3n12 | –
O=C(Cc1ncc(C(F)(F)F)cc1Cl)Nc1ccc(F)cc1 | –
CCOC(=O)c1c(C)[nH]c(C(=O)OCC(=O)NC2CCS(=O)(=O)C2)c1C (stereo not drawn) | –
CCSc1nnc(-c2cc(Br)ccc2N=Cc2c(C)[nH]n(-c3ccccc3)c2=O)c(=O)[nH]1 | 356
CCc1nnc(NC(=O)CSc2nnc(-c3ccccc3NC(=O)c3ccccc3)o2)s1 | –
CCCCNC(=S)N(Cc1c(C)noc1C)c1ccccc1 | –
COc1ccccc1-c1noc(-c2ccccc2C(=O)Nc2ccccc2)n1 | –
COc1ccc(C2CC(c3ccc(Br)cc3)=NN2C(=O)c2cccnc2)cc1 (stereo not drawn) | –
O=S(=O)(Nc1cccc2c1CCCC2)c1ccc(Cl)cc1 | –
SMILES | Insulin prom act
CCOC(=O)C1(CC)NC(c2cccc(F)c2)C2C(=O)N(CC)C(=O)C21 (stereo not drawn) | –
CCOC(=O)c1ccccc1NC(=O)C(C)Oc1ccccc1 (stereo not drawn) | –
COc1ccc2c(C)cc(SCC#N)nc2c1 | 167
O=C(Nc1cc(S(=O)(=O)N2CCCCC2)ccc1Cl)c1ccccc1NS(=O)(=O)c1ccc(F)cc1 | 525
CN(C(=O)COc1ccccc1C(=O)NCCc1ccccc1)c1ccccc1 | –
Nc1cccc(-c2ccc(CO)o2)c1 | –
O=C(CSc1nnc(CCCOc2ccc(Cl)cc2Cl)o1)Nc1ccc(C(=O)O)cc1 | –
Cc1ccc(NC(=O)CCSCCC(=O)Nc2ccc(C)c(C)c2)cc1C | –
CC(C)OP(=O)(OC(C)C)C(C)NC(=O)Cc1ccccc1 (stereo not drawn) | –
